The text below walks through data of PMC7115421 (European Journal of Medicinal Chemistry, 2009).

Molecules are shown by their SMILES.

The subject of data set [1] is MDA-MB468 breast cancer cell line. In words: SRB cytotoxicity assay, MDA-MB468. The note with it: Homo sapiens. Format: cell-based. In outline:
(§1)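 Cells grown in RPMI 1640 with 10% FBS and 2 mM L-glutamine at 37 °C, 5% CO2. 5000–10,000 cells/well seeded 24 h before dosing. Seven concentrations from 2–10-fold serial dilutions; medium with matched DMSO as control. After 48 h: TCA fixation (60 min, 4 °C), 0.4% SRB, Tris solubilisation, absorbance 515–564 nm. Growth = (Ti−Tz)/(C−Tz)×100. GI50 from variable-slope sigmoidal fit; triplicates, ≥3 experiments.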

Data set [2] concerns MDA-MB231 breast cancer cell line. In words: SRB cytotoxicity assay, MDA-MB231. The note with it: Homo sapiens. Format: cell-based. In outline: as §1
Data set [3] concerns MCF7 breast cancer cell line. In words: SRB cytotoxicity assay, MCF7. Format: cell-based, human. In outline:
as §1

The test system of data set [4] is 184B5 immortalized breast cell line. In words: SRB cytotoxicity assay, 184B5 non-cancer cells. Format: cell-based, human. The note with it: for killing of 184B5 non-cancer cells (in words): combined with constant amount of Akt inhibitors 7–10 (0.04, 0.4, 3.5, 0.5 μM).
Data set [5] has as its system MDA-MB468, MDA-MB231 and MCF7 breast cancer cell lines. In words: SRB cytotoxicity assay, three breast cancer cell lines together. Format: cell-based, human. The note with it: for sensitization of cell killing by PI3K-Akt inhibitors (in words): in combination with GI20 doses of PI3K-Akt inhibitors, three breast cancer cell lines. In outline: (§2)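 Cells plated at 5000–10,000/well and held 24 h at 37 °C, 5% CO2; time-zero wells TCA-fixed. Test compound from DMSO stock, seven concentrations (2–10-fold dilutions), 48 h; DMSO-matched medium control. Cold TCA fixation (10% final), 60 min, 4 °C; 0.4% SRB stain; Tris base solubilisation; A515–564 nm. Growth % = (Ti−Tz)/(C−Tz)×100; GI values from variable-slope sigmoidal fit; triplicates, ≥3 independent experiments.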

The test system of data set [6] is MDA-MB468, MDA-MB231, MCF7 and 184B5. In words: SRB cytotoxicity assay, all four cell lines together. Format: cell-based, human. The note with it: for cytotoxicity (in words) on the four cell lines: PI3K-Akt inhibitor alone; for average GI20 values on the four cell lines: average over MDA-MB468, MDA-MB231, MCF7, 184B5. In outline:
as §2

`CCN(CC)CCCC(C)Nc1ccnc2cc(Cl)ccc12` (centres unmarked) [Compound 1, Chloroquine diphosphate]: the IC50 in data set [1] (MDA-MB-468) was 28.6 µM; in data set [2] (MDA-MB-231) it was 22.5 µM; in data set [3] (Homo sapiens, MCF7), 38.4 µM; in data set [4] (Homo sapiens, 184B5), 76.1 µM. Besides, the GI50 in data set [1] (MDA-MB-468, 48 h) is 28.6 ± 1.25 µM; in data set [2] (MDA-MB-231, 48 h), 22.5 ± 1.44 µM; in data set [3] (Homo sapiens, MCF7, 48 h) it was 38.4 ± 1.2 µM; in data set [5] (Homo sapiens, read-out: GI50 on the cancer cell lines (range)), 22.5 to 38.4 µM.

With `CCCCNc1ccnc2cc(Cl)ccc12` [Compound 2, Butyl-(7-chloro-quinolin-4-yl)-amine], the “killing of 184B5 non-cancer cells (in words)” value in data set [4] was “effectively killed”. In addition, the “sensitization of cell killing by PI3K-Akt inhibitors (in words)” value in data set [5] is “generally not effective sensitizers”.

As to `CCCCNc1ccnc2cc(F)ccc12` [Compound 3, Butyl-(7-fluoro-quinolin-4-yl)-amine], the “killing of 184B5 non-cancer cells (in words)” value in data set [4] is “effectively killed”. Moreover, the “sensitization of cell killing by PI3K-Akt inhibitors (in words)” value in data set [5] is “generally not effective sensitizers”.

For the compound `CN(C)CCNc1ccnc2cc(Cl)ccc12` [Compound 4, N′-(7-Chloro-quinolin-4-yl)-N,N-dimethyl-ethane-1,2-diamine], the “sensitization of cell killing by PI3K-Akt inhibitors (in words)” value in data set [5] was “substantial enhancement of cell killing”.

`CN(C)CCNc1ccnc2cc(F)ccc12` [Compound 5, N′-(7-Fluoro-quinolin-4-yl)-N,N-dimethyl-ethane-1,2-diamine]: the “sensitization of cell killing by PI3K-Akt inhibitors (in words)” value in data set [5] was “substantial enhancement of cell killing”.

Consider `COc1ccc2c(NCCN(C)C)ccnc2c1` [Compound 6, N′-(7-Methoxy-quinolin-4-yl)-N,N-dimethyl-ethane-1,2-diamine], for which the “sensitization of cell killing by PI3K-Akt inhibitors (in words)” value in data set [5] is listed as “not very effective”.

As for `CC[n+]1c(C=CN(C)c2ccccc2)n(-c2ccccc2)c2ccc(-c3nc4ccccc4s3)cc21.[I-]` [Compound 7, 6-Benzothiazol-2-yl-1-ethyl-2-[2-(methyl-phenyl-amino)-vinyl]-3-phenyl-3H-benzoimidazol-1-ium Iodide], in data set [6], the “cytotoxicity (in words) on the four cell lines” value is given as “the most cytotoxic” and the “average GI20 values on the four cell lines” value came to 0.04 µM.

As for `O=c1[nH]c2ccccc2n1C1CCN(Cc2ccc(-c3nc4cc5nc[nH]c5cc4nc3-c3ccccc3)cc2)CC1` [Compound 8, 1-{1-[4-(7-Phenyl-1H-imidazo[4,5-g]quinoxalin-6-yl)-benzyl]-piperidin-4-yl}-1,3-dihydro-benzoimidazol-2-one], the “cell killing (in words) of MCF7” value in data set [3] (PI3K-Akt inhibitor alone, not other cells examined) is “killed MCF7 cells effectively”.

For the compound `CCN(CC)CCCCN1c2ccccc2OC2C=CC(Cl)=CC21.Cl` (centres unmarked) [Compound 9, [4-(2-chloro-4a,10a-dihydro-phenoxazin-10-yl)-butyl]-diethyl-amine hydrochloride], the “cytotoxicity (in words) on the four cell lines” value in data set [6] was “only week cytotoxicity”.

Take `O=c1cc(N2CCOCC2)oc2c(-c3ccccc3)cccc12` [Compound 10, 2-Morpholin-4-yl-8-phenyl-chromen-4-one]: in data set [6], the “average GI20 values on the four cell lines” value is 0.52 µM.
